Experimental findings from ChEMBL document CHEMBL1649558, “Antiviral activity of chloroquine against human coronavirus OC43 infection in newborn mice” (Antimicrob Agents Chemother, 2009) are described below.

In general, EC50 refers to the midpoint of the concentration-response curve. Higher therefore signals weaker potency. A word on the CC50: it is the concentration that lowers cell viability or growth by half. High values mean better tolerance by the cells, low ones harm at low concentration.

The subject of data set [1] is Human coronavirus OC43. Nature of the data set: Antiviral activity against Human coronavirus OC43 infected in human HRT18 cells after 4 days by qRT-PCR analysis. The conditions noted are these: Betacoronavirus 1, HRT-18, 96 h. The data set is classed as functional, cell-based. The essentials:
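HRT-18 cells were seeded and grown 4 days, then infected with 1 × 10⁶ HCoV-OC43 copies/ml in MEM with 2% FCS, with chloroquine at 0.032–500 μM. After 4 days at 37°C in 5% CO₂, viral RNA in the supernatant was quantified by qRT-PCR against a cRNA standard curve. EC50 is the concentration halving the viral RNA increase relative to untreated infected cells.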
For orientation: Quantitative PCR measures a nucleic acid by following its amplification.

The test system of data set [2] is Human coronavirus OC43. Nature of the data set: Antiviral activity against Human coronavirus OC43 infected in new born C57BL/6 mouse assessed as survival rate at 1 mg/kg, sc transfered via maternal milk after administration to pregnant mouse. The data set is classed as functional. The conditions noted are these: Betacoronavirus 1, sc, route subcutaneous. In outline: (§1)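 Pregnant C57BL/6 dams were given chloroquine subcutaneously (200 μl; 1, 5 or 15 mg/kg) prepartum or postpartum; controls were untreated. Five-day-old pups were inoculated intracerebrally with 1 × 10³ HCoV-OC43 copies in 10 μl. Mortality was monitored daily, and survivors were followed for 60 days. Survival is surviving pups over total pups; curves were compared by log-rank test.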

Data set [3] can be described thus: Selectivity index, ratio of CC50 for human HRT18 cells to EC50 for Human coronavirus OC43 infected in human HRT18 cells. The conditions noted are these: read-out: Ratio CC50/EC50. The data set is classed as toxicity, cell-based. The essentials: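 Index = CC50/EC50. For the EC50, HRT-18 cells were seeded at 6 × 10⁴ per well and grown 4 days. They were then infected with 1 × 10⁶ OC43 copies/ml in 2% serum MEM with 0.032–500 μM compound for 4 days at 37°C. Supernatant RNA was measured by qRT-PCR against a cRNA standard curve. The CC50 came from the MTS viability assay at 4 days.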

Data set [4] concerns Human coronavirus OC43. Nature of the data set: Antiviral activity against Human coronavirus OC43 infected in new born C57BL/6 mouse assessed as survival rate at 5 mg/kg, sc transfered via placenta after administration to pregnant mouse. Type of data set: functional. The settings on record: Betacoronavirus 1, sc, route subcutaneous. The essentials: as §1
Data set [5] can be described thus: Cytotoxicity against human HRT18 cells after 4 days by MTS assay. Type of data set: cell-based, HRT-18. In outline: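 HRT-18 cells grown in MEM with 10% fetal calf serum, 1% L-glutamine and 1.4% sodium bicarbonate were exposed to a range of compound concentrations for 4 days at 37°C, 5% CO₂. Viable cells were quantified by MTS reduction to formazan, read at 492 nm. CC50 is the concentration reducing viability by 50%.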

The subject of data set [6] is Human coronavirus OC43. Nature of the data set: Antiviral activity against Human coronavirus OC43 infected in pregnant C57BL/6 mouse assessed as survival rate at 5 mg/kg, sc administered prepartum. The data set is classed as functional. The settings on record: Betacoronavirus 1, sc, route subcutaneous. In outline: as §1
For data set [7], the system named is Human coronavirus OC43. Nature of the data set: Antiviral activity against Human coronavirus OC43 infected in pregnant C57BL/6 mouse assessed as survival rate at 1 mg/kg, sc administered postpartum. Type of data set: functional. The conditions noted are these: Betacoronavirus 1, sc, route subcutaneous. In outline: as §1
In data set [8] the test system is Human coronavirus OC43. Nature of the data set: Antiviral activity against Human coronavirus OC43 infected in pregnant C57BL/6 mouse assessed as survival rate at 15 mg/kg, sc administered postpartum. The data set is classed as functional. The conditions noted are these: Betacoronavirus 1, sc, route subcutaneous. In outline:
as §1

In data set [9] the test system is Human coronavirus OC43. Briefly: Antiviral activity against Human coronavirus OC43 infected in pregnant C57BL/6 mouse assessed as survival rate at 1 mg/kg, sc administered prepartum. The conditions noted are these: Betacoronavirus 1, sc, route subcutaneous. The data set is classed as functional. In outline:
as §1

Data set [10] concerns Human coronavirus OC43. Nature of the data set: Antiviral activity against Human coronavirus OC43 infected in new born C57BL/6 mouse assessed as survival rate at 5 mg/kg, sc transfered via maternal milk after administration to pregnant mouse. The data set is classed as functional. The conditions noted are these: Betacoronavirus 1, sc, route subcutaneous. In outline: as §1

Data set [11] concerns Human coronavirus OC43. Briefly: Antiviral activity against Human coronavirus OC43 infected in human HRT18 cells assessed as decrease in viral load at 10 uM treated at the time of infection measured after 28 hrs by qRT-PCR analysis relative to control. The data set is classed as functional. The essentials:
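Subconfluent HRT-18 monolayers were infected with 4 × 10⁷ HCoV-OC43 genome equivalents/ml, adsorbed 30 min, and washed five times with MEM. Chloroquine (10 μM) was added at infection or at later time points. Supernatant viral RNA was quantified by qRT-PCR at 28 h postinfection. Two independent experiments in duplicate; mean ± SEM.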

Data set [12] has as its system Human coronavirus OC43. Briefly: Antiviral activity against Human coronavirus OC43 infected in new born C57BL/6 mouse assessed as survival rate at 15 mg/kg, sc transfered via placenta after administration to pregnant mouse. Type of data set: functional. The settings on record: Betacoronavirus 1, sc, route subcutaneous.
Data set [13] has as its system Human coronavirus OC43. Nature of the data set: Antiviral activity against Human coronavirus OC43 infected in new born C57BL/6 mouse assessed as survival rate at 1 mg/kg, sc transfered via placenta after administration to pregnant mouse. The data set is classed as functional. The conditions noted are these: Betacoronavirus 1, sc, route subcutaneous. The essentials:
as §1

The subject of data set [14] is Human coronavirus OC43. Nature of the data set: Antiviral activity against Human coronavirus OC43 infected in pregnant C57BL/6 mouse assessed as survival rate at 5 mg/kg, sc administered postpartum. The conditions noted are these: Betacoronavirus 1, sc, route subcutaneous. Type of data set: functional. In outline:
as §1

In data set [15] the test system is Human coronavirus OC43. Briefly: Antiviral activity against Human coronavirus OC43 infected in pregnant C57BL/6 mouse assessed as survival rate at 15 mg/kg, sc administered prepartum. Type of data set: functional. The settings on record: Betacoronavirus 1, sc, route subcutaneous. In outline:
as §1

The subject of data set [16] is Human coronavirus OC43. Briefly: Antiviral activity against Human coronavirus OC43 infected in new born C57BL/6 mouse assessed as survival rate at 15 mg/kg, sc transfered via maternal milk after administration to pregnant mouse. The conditions noted are these: Betacoronavirus 1, sc, route subcutaneous. Type of data set: functional.

`CCN(CC)CCCC(C)Nc1ccnc2cc(Cl)ccc12.O=P(O)(O)O.O=P(O)(O)O` (stereo unspecified) [CHLOROQUINE PHOSPHATE]: in data set [1], the response was half-maximal at 0.306 µM (EC50). The survival at 1 mg/kg in [2] amounted to 0%; in data set [7], 0%; in data set [9], 33.3%; in [13], 33.3%. Besides, the selectivity ratio in data set [3] is 1370. Also, the survival at 5 mg/kg in data set [4] came to 92.9%; in data set [6] it was 92.9%; in data set [10] it was 83.3%; in [14] it was 83.3%. The same molecule had a CC50 at 96 h in data set [5] of 419 µM. Besides, the survival at 15 mg/kg in data set [8] was found to be 97.4%; in data set [12], 100%; in data set [15], 100%; in data set [16], 97.4%. The “fold change (FC)” value in [11] was determined as 100.
